Measurements published in the array DNA melting data of Ke et al. (doi:10.1101/2024.01.08.574731).

Experiments:
[1] = melting temperature; fluorescence melt of hairpins on a sequencing array, two-state fit, raised by 9.35 °C to match UV melts; conditions: sodium 0.088 M
Procedure, shortened: (§1)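 To match UV melts, fitted temperatures were raised by 9.35 °C. These fits were bootstrapped two-state models that gave melting temperature and folding enthalpy, combined by inverse variance over four replicates. The input was normalised Cy3 fluorescence of library hairpins with annealed Cy3 and quencher oligos on a sequenced MiSeq flow cell, imaged in 50 mM Na-HEPES pH 8.0, 25 mM NaCl in 2.5 °C steps up to 60 °C.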

[2] = folding enthalpy; higher = less favourable; fluorescence melt of hairpins on a sequencing array, two-state fit; conditions: sodium 0.088 M
Procedure, shortened: as §1

Sequence	Tm [1]	folding enthalpy [2]
GCATACGAAAGTAAGTGC ((((((....)))..)))	34.5 °C	-21.4 kcal/mol
GCTAAGCGAAAGCTCAGC (((.(((....))).)))	48 °C	-31.6 kcal/mol
GCTTTACGAAAGTACAGC (((.(((....))).)))	44.8 °C	-28.6 kcal/mol
GCGAGCGAAAGCTGCGC ((((((....))).)))	68.9 °C	-21.8 kcal/mol
GCGCAGGGAAACCTACGC (((.(((....))).)))	50.1 °C	-39.9 kcal/mol
GGCAGACCGAAAGGTGCC (((..(((....))))))	55.4 °C	-35 kcal/mol
GACGGTGAAAACCGTC ((((((....))))))	68.5 °C	-32.1 kcal/mol
GATTTAGCGAAAGCTATC (((..(((....))))))	29.1 °C	-10.5 kcal/mol
GGGATACCGAAAGGTCCC (((..(((....))))))	45.2 °C	-17.4 kcal/mol
GTCTGCGAAAGCAATGAC ((((((....)))..)))	39.3 °C	-16.8 kcal/mol
GTGCGCCGAAAGGCCCAC (((.(((....))).)))	48.5 °C	-24.4 kcal/mol
GCTCTCGAAAGAGCAGC ((((((....))).)))	48.2 °C	-15.4 kcal/mol
GCGGTAACCGC ((((...))))	57.5 °C	-27.8 kcal/mol
GCATTGCGAAAGCACAGC ((..(((....)))..))	35.4 °C	-15.2 kcal/mol
GATCCCAATGGGATC ((((((...))))))	60.6 °C	-32.5 kcal/mol
GGTGCCACGAAAGTGACC (((..(((....))))))	35.5 °C	-15.5 kcal/mol
GATCCAAACGTGGATC ((((((....))))))	49 °C	-37.4 kcal/mol
GATCTCGGAAGAGATC ((((((....))))))	63.6 °C	-37.4 kcal/mol
GGGAGCCGAAAGGCCCCC (((.(((....))).)))	65.9 °C	-21.3 kcal/mol
CGACCCGGAAACGGTTCG (((.(((....))).)))	48.6 °C	-39.8 kcal/mol
GTACTGCGAAAGCACTAC (((.(((....))).)))	28.8 °C	-14.8 kcal/mol
GCGTATGGAAACACACGC ((((.((....)).))))	46.3 °C	-29 kcal/mol
GCGTTGGGAAACCGATGC ((.(.((....)).).))	44 °C	-25.9 kcal/mol

Sequence	Tm [1]	folding enthalpy [2]
GTCGACGGAAACACCGAC ((((..(....)..))))	31.6 °C	-24.8 kcal/mol
GGTGGGGGAAACCCTACC (((.(((....))).)))	52.7 °C	-27.1 kcal/mol
GATCCACTCATGGATC ((((((....))))))	52.5 °C	-41.5 kcal/mol
GTGTTAGGAAACTAACGC (.(((((....))))).)	47.4 °C	-21.8 kcal/mol
GTCTCACGAAAGTGGAC (((.(((....))))))	47.2 °C	-20.7 kcal/mol
GCAAGACGAAAGTCGTGC (((.(((....))).)))	61.1 °C	-32.2 kcal/mol
GCTACATCGAAAGATAGC (((..(((....))))))	33.8 °C	-16.7 kcal/mol
GATCTCCGCGAGATC ((((((...))))))	55.4 °C	-44.8 kcal/mol
GATCTTATCCAAGATC ((((((....))))))	42.6 °C	-31.6 kcal/mol
CGAACGGAAACGTCGTCG ((((((....)))..)))	47.1 °C	-18.3 kcal/mol
GATCATAACGATGATC ((((((....))))))	45.9 °C	-31.5 kcal/mol
GGCGTTGGAAACAATGCC (((.(((....))).)))	56.5 °C	-53.7 kcal/mol
GGTTTCGAAAGAATCACC ((((((....)))..)))	26.7 °C	-13 kcal/mol
GCTCTCGAAAGAGGCAGC ((((((....)))..)))	42.3 °C	-15.5 kcal/mol
GCTCGGCCGAAAGGCAGC (((..(((....))))))	55.6 °C	-8.78 kcal/mol
GATCGTCAGCACGATC ((((((....))))))	52.6 °C	-27.8 kcal/mol
GGTAGACGAAAGTCAACC (((.(((....))).)))	51.5 °C	-26.3 kcal/mol
GGGTGTGGAAACGTACCC ((((..(....)..))))	45.5 °C	-28.7 kcal/mol
GAACCAGGAAACTGGCTC ((.((((....)))).))	39.6 °C	-21.8 kcal/mol
GTTGGCCGAAAGGCTAAC (((.(((....))).)))	58.3 °C	-28.6 kcal/mol
GTGTCACCGAAAGGTCAC (((..(((....))))))	38.2 °C	-20.5 kcal/mol
GTGACCGAAAGGTACAC ((((((....))).)))	49.9 °C	-19.4 kcal/mol
GGAAACGGAAACGTCTCC (((.(((....))).)))	37.2 °C	-23.6 kcal/mol
